Reference: ChEMBL document CHEMBL1155041, “Discovery of N-(2-aminophenyl)-4-[(4-pyridin-3-ylpyrimidin-2-ylamino)methyl]benzamide (MGCD0103), an orally active histone deacetylase inhibitor” (J Med Chem, 2008)
Counter-ions that a name gives are not always drawn. One block for each compound: values may come before it. Activity calls are given as the source filed them. The rule behind the calls is not given here.

Tests used:
HCT-116 [1] = assay: Induction of apoptosis in HCT116 cells at 1 uM; assay type: functional, cell-based; settings: Homo sapiens
Summary of the method: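 Apoptosis was measured in HCT116 cells with a cell-death detection ELISA (nucleosome release), read at 405 nm with a 490 nm reference. Scored positive/negative at 1 µM.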

SW48 [2] = assay: Antitumor activity against human SW48 cells xenografted in CD1 nude mouse at 120 mg/kg/day, po; assay type: functional; settings: read-out: TGI
Summary of the method: (§1)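 Tumors were started from about 2 million cells injected sc into the flank of female CD-1 nude mice aged 8-10 weeks, then serially passaged at least three times. About 30 mg fragments were implanted sc under anesthesia. Dosing was oral, daily, as a solution in PBS acidified with 0.1 N HCl. Tumor volume and body weight were measured three times weekly for ≥2 weeks, with 6-8 animals per group and Student's t-test.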

SW48 [3] = assay: Antitumor activity against human SW48 cells xenografted in CD1 nude mouse at 90 mg/kg/day, po; assay type: functional; settings: read-out: TGI; summary of the method: as §1
SW48 [4] = assay: Antitumor activity against human SW48 cells xenografted in CD1 nude mouse at 60 mg/kg/day, po; assay type: functional; settings: read-out: TGI; summary of the method: as §1
DU-145 [5] = assay: Antitumor activity against human DU145 cells xenografted in CD1 nude mouse at 70 mg/kg/day, po; assay type: functional; settings: read-out: TGI; summary of the method: as §1
HMEC = assay: Antiproliferative activity against HMEC after 72 hrs by MTT assay; assay type: functional, cell-based; settings: Homo sapiens
Summary of the method: (§2)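 Cells (HMEC from a commercial source, others from ATCC) cultured per vendor instructions, exposed to a range of concentrations for 72 h at 37 °C, 5% CO2. MTT at 0.5 mg/mL final for 4 h, then DMF/SDS solubilization overnight, absorbance at 570 nm with 630 nm reference. OD converted to cell number via a growth curve. IC50 is the concentration giving 50% of DMSO-control cell number. At least three independent experiments.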

DU-145 [6] = assay: Antitumor activity against human DU145 cells xenografted in CD1 nude mouse at 40 mg/kg/day, po; assay type: functional; settings: read-out: TGI; summary of the method: as §1
HCT-116 [7] = assay: Cell cycle arrest in human HCT116 cells assessed as accumulation at G2/M phase; assay type: functional, cell-based
Summary of the method: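 Cells treated for 16 h, fixed in 70% ethanol at -20 °C, RNase-treated and stained with propidium iodide (50 µg/mL). DNA content measured by flow cytometry to score G2/M accumulation. EC50 derived.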

[8] = Clearance in Sprague-Dawley rat at 2.5 to 5 mg/kg, iv and 2.5 to 50 mg/kg, po; assay type: ADME, organism-based; settings: in vivo
Summary of the method: (§3)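 Female CD-1 mice, female Sprague-Dawley rats and male beagle dogs were dosed iv or orally. Vehicles: mice, 0.05-0.1 N HCl in saline for both routes. Rats, 0.02-0.1 N HCl in saline iv; for po, HCl/saline with 0.5% HPMC and 0.01% Tween-80, or 0.5% CMC in 50 mM acetate pH 4.0. Dogs, HCl/saline with 40% PEG400 iv; for po, HCl/saline ±PEG400 or 0.5% hydroxyethylcellulose in pH 4.0 acetate. Plasma was collected over time and analyzed by LC-MS/MS.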

[9] = Tmax in CD1 mouse at 2.5 to 15 mg/kg, po; assay type: ADME, organism-based; parameters: dose 2.5-15 mg/kg, route oral; settings: in vivo; summary of the method: as §3
A549 [10] = assay: Antitumor activity against human A549 cells xenografted in CD1 nude mouse at 40 mg/kg/day, po; assay type: functional; settings: read-out: TGI; summary of the method: as §1
[11] = Half life in Beagle dog at 10 mg/kg, iv; assay type: ADME, organism-based, Canis lupus familiaris; parameters: dose 10 mg/kg, route intravenous; settings: in vivo; summary of the method: as §3
[12] = Tmax in Beagle dog at 7 to 30 mg/kg, po; assay type: ADME, organism-based, Canis lupus familiaris; parameters: dose 7-30 mg/kg, route oral; settings: in vivo; summary of the method: as §3
[13] = Clearance in Beagle dog at 10 mg/kg, iv and 7 to 30 mg/kg, po; assay type: ADME, organism-based, Canis lupus familiaris; settings: in vivo; summary of the method: as §3
[14] = Half life in CD1 mouse at 2.5 to 15 mg/kg, iv; assay type: ADME, organism-based; parameters: dose 2.5-15 mg/kg, route intravenous; settings: in vivo; summary of the method: as §3
A-431 [15] = assay: Antitumor activity against human A431 cells xenografted in CD1 nude mouse at 90 mg/kg/day, po; assay type: functional; settings: read-out: TGI; summary of the method: as §1
[16] = Oral bioavailability in Sprague-Dawley rat at 2.5 to 50 mg/kg; assay type: ADME, organism-based; settings: in vivo
Summary of the method: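 Female Sprague-Dawley rats dosed iv 2.5-5 mg/kg in 0.02-0.1 N HCl/saline. Oral doses of 2.5-50 mg/kg were given either in 0.02-0.1 N HCl/saline with 0.5% HPMC and 0.01% Tween-80, or in 0.5% CMC in 50 mM acetate pH 4.0. Plasma sampled at various time points and analysed by HPLC-MS/MS.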

Rattus norvegicus = assay: Cmax in Sprague-Dawley rat at 2.5 to 50 mg/kg, po; assay type: ADME, organism-based; parameters: dose 2.5-50 mg/kg, route oral; settings: in vivo; summary of the method: as §3
A549 [17] = assay: Antiproliferative activity against human A549 cells after 72 hrs by MTT assay; settings: A549, 72 h
[18] = Oral bioavailability in CD1 mouse at 2.5 to 15 mg/kg; assay type: ADME, organism-based; settings: in vivo
Summary of the method: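 Female CD-1 mice dosed iv 2.5-15 mg/kg and orally 2.5-15 mg/kg. Both routes used 0.05-0.1 N HCl in saline. Plasma collected at various time points and analysed by HPLC-MS/MS. Bioavailability taken from oral versus iv exposure.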

T-24 = assay: Induction of H3 histone acetylation in human T24 cells relative to MS275; assay type: functional, cell-based
Summary of the method: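 Histones were acid-extracted (H2SO4, then acetone precipitation) from treated cells. In the ELISA, 2 µg of histones went onto anti-histone-coated plates and were probed with anti-acetyl-H3 (1:1000). Signal was normalized to total H3 measured on 0.5 µg with anti-H3.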

A-431 [19] = assay: Antitumor activity against human A431 cells xenografted in CD1 nude mouse at 60 mg/kg/day, po; assay type: functional; settings: read-out: TGI; summary of the method: as §1
Canis familiaris = assay: Cmax in Beagle dog at 7 to 30 mg/kg, po; assay type: ADME, organism-based, Canis lupus familiaris; parameters: dose 7-30 mg/kg, route oral; settings: in vivo; summary of the method: as §3
DU-145 [20] = assay: Antitumor activity against human DU145 cells xenografted in CD1 nude mouse at 80 mg/kg; assay type: functional; settings: read-out: TGI; summary of the method: as §1
Mus musculus [21] = assay: Volume of distribution in CD1 mouse at 2.5 to 15 mg/kg, iv and po; assay type: ADME, organism-based; parameters: dose 2.5-15 mg/kg, route oral; settings: in vivo; summary of the method: as §3
[22] = Oral bioavailability in Beagle dog at 7 to 30 mg/kg; assay type: ADME, organism-based, Canis lupus familiaris; settings: in vivo; summary of the method: as §3
[23] = Half life in Sprague-Dawley rat at 2.5 to 5 mg/kg, iv; assay type: ADME, organism-based; parameters: dose 2.5-5 mg/kg, route intravenous; settings: in vivo; summary of the method: as §3
HCT-116 [24] = assay: Induction of p21cip/waf1 protein expression in human HCT116 cells relative to MS275; assay type: functional, cell-based
[25] = Tmax in Sprague-Dawley rat at 2.5 to 50 mg/kg, po; assay type: ADME, organism-based; parameters: dose 2.5-50 mg/kg, route oral; settings: in vivo; summary of the method: as §3
Histone deacetylase 11 = target: T1, Histone deacetylase 11 (Homo sapiens, UniProt Q96DB2); assay: Inhibition of human recombinant HDAC11 homogeneous fluorescence release assay
T1 sequence (Q96DB2 whole entry): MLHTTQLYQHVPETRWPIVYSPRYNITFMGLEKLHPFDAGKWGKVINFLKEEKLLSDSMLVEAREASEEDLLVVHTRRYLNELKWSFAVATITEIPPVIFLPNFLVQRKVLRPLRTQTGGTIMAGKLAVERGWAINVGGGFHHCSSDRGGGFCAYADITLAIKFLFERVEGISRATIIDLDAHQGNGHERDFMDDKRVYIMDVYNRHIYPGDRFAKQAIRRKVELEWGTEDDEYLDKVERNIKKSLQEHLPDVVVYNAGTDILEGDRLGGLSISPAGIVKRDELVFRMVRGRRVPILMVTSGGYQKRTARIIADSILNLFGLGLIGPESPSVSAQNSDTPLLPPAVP
Summary of the method: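 Boc-Lys(ε-Ac)-AMC substrate then added at 37 °C, with isotype-specific substrate level and time. Trypsin 20 min at RT releases fluorophore, read ex 360/em 470 nm. IC50 from dose-response curves, 6-21 independent experiments.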

A549 [26] = assay: Antitumor activity against human A549 cells xenografted in CD1 nude mouse at 60 mg/kg/day, po; assay type: functional; settings: read-out: TGI; summary of the method: as §1
[27] = Volume of distribution at steady state in Beagle dog at 10 mg/kg, iv and 7 to 30 mg/kg, po; assay type: ADME, organism-based, Canis lupus familiaris; settings: in vivo, read-out: Vdss; summary of the method: as §3
DU-145 [28] = assay: Antiproliferative activity against human Du145 cells after 72 hrs by MTT assay; assay type: functional, cell-based; settings: DU-145, 72 h; summary of the method: as §2
[29] = Volume of distribution at steady state in Sprague-Dawley rat at 2.5 to 5 mg/kg, iv and 2.5 to 50 mg/kg, po; assay type: ADME, organism-based; settings: in vivo, read-out: Vdss; summary of the method: as §3
HCT-116 [30] = assay: Antiproliferative activity against human HCT116 cells after 72 hrs by MTT assay; settings: HCT-116, 72 h
Mus musculus [31] = assay: Cmax in CD1 mouse at 2.5 to 15 mg/kg, po; assay type: ADME, organism-based; parameters: dose 2.5-15 mg/kg, route oral; settings: in vivo; summary of the method: as §3

Compound: Nc1ccccc1NC(=O)c1ccc(CNc2nccc(-c3cccnc3)n2)cc1
Activity (HCT-116 [1]): Active

Compound: Nc1ccccc1NC(=O)c1ccc(CNc2nccc(-c3cccnc3)n2)cc1 [MOCETINOSTAT DIHYDROBROMIDE]
inhibition in vivo at 120 mg/kg/day (SW48 [2]): 93%
inhibition in vivo at 90 mg/kg/day (SW48 [3]): 70%
inhibition in vivo at 60 mg/kg/day (SW48 [4]): 64%

EC50 (HCT-116 [7]): < 1000 nM
clearance [8]: 28.3 mL/min/kg
Tmax [9]: 15 min
half-life [11]: 78 min
Tmax [12]: 17.4 min
clearance [13]: 33.3 mL/min/kg
half-life [14]: 36 min
bioavailability [16]: 47%
Cmax normalised (Rattus norvegicus): 0.3 µM/mg/kg
IC50 (A549 [17]): 900 nM
bioavailability [18]: 12%
EC50 (T-24): 1380 nM
Cmax normalised (Canis familiaris): 0.0029 µM/mg/kg
Vdss (Mus musculus [21]): 0.35 L/kg
bioavailability [22]: 1%
half-life [23]: 42 min
EC50 (HCT-116 [24]): 450 nM
Tmax [25]: 35.4 min
IC50 (Histone deacetylase 11): 590 nM
Vd [27]: 0.8 L/kg
IC50 (DU-145 [28]): 670 nM
Vd [29]: 0.91 L/kg
IC50 (HCT-116 [30]): 290 nM
Cmax normalised (Mus musculus [31]): 0.086 µM/mg/kg
Compound: Nc1ccccc1NC(=O)c1ccc(CNc2nccc(-c3cccnc3)n2)cc1 [MOCETINOSTAT]
inhibition in vivo at 70 mg/kg/day (DU-145 [5]): 47%
IC50 (HMEC): 20000 nM
inhibition in vivo at 40 mg/kg/day (DU-145 [6]): 4%
inhibition in vivo at 40 mg/kg/day (A549 [10]): 56%
inhibition in vivo at 90 mg/kg/day (A-431 [15]): 64%
inhibition in vivo at 60 mg/kg/day (A-431 [19]): 30%
inhibition in vivo at 80 mg/kg (DU-145 [20]): 82%
inhibition in vivo at 60 mg/kg/day (A549 [26]): 73%
